The results in this text go back to ChEMBL document CHEMBL1155459, “On-bead screening of a combinatorial fumaric acid derived peptide library yields antiplasmodial cysteine protease inhibitors with unusual peptide sequences” (J Med Chem, 2009).

In test [1] the target is Rhodesain (Trypanosoma brucei rhodesiense) (UniProt Q95PM0). The experiment in a line: Inhibition of Trypanosoma brucei rhodesiense rhodesain after 12 hrs by fluorescence spectroscopy-based on-bead assay. The arrangement: concentration or dose not given beside the values. Particulars: concentration not given here. A digest of the protocol: (§1)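 Library members on resin (PEGA, theoretical loading 0.40 mmol/g; added as DMSO suspension, 0.64 mM final inhibitor) preincubated with enzyme 12 h, then Cbz-Phe-Arg-AMC 40 μM added; AMC release followed by fluorescence (ex 380/em 460 nm). Kinetics compared with inhibitor-free amino-PEGA resin.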
Sequence of Rhodesain (Trypanosoma brucei rhodesiense) (Q95PM0 1-450): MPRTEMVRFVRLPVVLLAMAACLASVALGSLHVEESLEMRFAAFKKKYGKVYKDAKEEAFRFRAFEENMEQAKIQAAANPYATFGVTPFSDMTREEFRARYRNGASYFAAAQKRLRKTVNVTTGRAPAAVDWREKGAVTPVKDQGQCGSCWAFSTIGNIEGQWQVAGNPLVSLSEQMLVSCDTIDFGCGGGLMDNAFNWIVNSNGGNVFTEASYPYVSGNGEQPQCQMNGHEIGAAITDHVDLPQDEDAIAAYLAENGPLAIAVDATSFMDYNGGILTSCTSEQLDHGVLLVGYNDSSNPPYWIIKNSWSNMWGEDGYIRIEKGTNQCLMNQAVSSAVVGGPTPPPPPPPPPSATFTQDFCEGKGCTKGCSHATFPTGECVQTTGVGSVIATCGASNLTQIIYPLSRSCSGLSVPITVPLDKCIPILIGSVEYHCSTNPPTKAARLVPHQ

Test [2] is described as follows: Inhibition of Plasmodium falciparum falcipain-2 after 12 hrs by fluorescence spectroscopy-based on-bead assay. The arrangement: concentration or dose not given beside the values. The conditions noted are these: concentration not given here. A digest of the protocol: as §1

Molecules are shown by their SMILES. Peptide text beside a SMILES is read from it.

In general, inhibition refers to the share of the control response that was lost under treatment.

As to `CC(C)[C@H](NC(=O)[C@H](C)NC(=O)[C@@H](NC(=O)[C@H](C)NC(=O)/C=C/C(=O)NCC(=O)NCC(=O)N[C@@H](Cc1ccccc1)C(=O)O)C1CCCCC1)C(N)=O` (HELM PEPTIDE1{[O=C(/C=C/C(=O)[*:2])NCC(=O)NCC(=O)N[C@@H](Cc1ccccc1)C(=O)O].A.[O=C([C@@H](N[*:1])C1CCCCC1)[*:2]].A.V.[am]}$$$$V2.0), the inhibition in test [1] stood at 26%; in test [2] it was 31%.
On to `CC(C)C[C@H](NC(=O)[C@@H](NC(=O)[C@H](C)NC(=O)/C=C/C(=O)NCC(=O)NCC(=O)N[C@@H](Cc1ccccc1)C(=O)O)C1CCCCC1)C(=O)N[C@H](C(N)=O)C(C)C` (HELM PEPTIDE1{[O=C(/C=C/C(=O)[*:2])NCC(=O)NCC(=O)N[C@@H](Cc1ccccc1)C(=O)O].A.[O=C([C@@H](N[*:1])C1CCCCC1)[*:2]].L.V.[am]}$$$$V2.0), for which the inhibition in test [1] was found to be 60%; in test [2] it was 43%.
Turning to `CC(C)[C@H](NC(=O)[C@@H](NC(=O)[C@@H](NC(=O)[C@H](C)NC(=O)/C=C/C(=O)NCC(=O)NCC(=O)N[C@@H](Cc1ccccc1)C(=O)O)C1CCCCC1)C(C)C)C(N)=O` (HELM PEPTIDE1{[O=C(/C=C/C(=O)[*:2])NCC(=O)NCC(=O)N[C@@H](Cc1ccccc1)C(=O)O].A.[O=C([C@@H](N[*:1])C1CCCCC1)[*:2]].V.V.[am]}$$$$V2.0), the inhibition was 40% in test [1] and 54% in test [2].
Consider `CC(C)[C@H](NC(=O)[C@H](C)NC(=O)[C@@H](NC(=O)[C@H](C)NC(=O)/C=C/C(=O)NCC(=O)NCC(=O)N[C@@H](Cc1ccccc1)C(=O)O)c1ccccc1)C(N)=O` (HELM PEPTIDE1{[O=C(/C=C/C(=O)[*:2])NCC(=O)NCC(=O)N[C@@H](Cc1ccccc1)C(=O)O].A.[Phg].A.V.[am]}$$$$V2.0), for which the inhibition in test [1] is 16%; in test [2], 41%.
As to `CC(C)C[C@H](NC(=O)[C@@H](NC(=O)[C@H](C)NC(=O)/C=C/C(=O)NCC(=O)NCC(=O)N[C@@H](Cc1ccccc1)C(=O)O)c1ccccc1)C(=O)N[C@H](C(N)=O)C(C)C` (HELM PEPTIDE1{[O=C(/C=C/C(=O)[*:2])NCC(=O)NCC(=O)N[C@@H](Cc1ccccc1)C(=O)O].A.[Phg].L.V.[am]}$$$$V2.0), the inhibition came out at 54% in test [1] and 53% in test [2].
As for `CC(C)[C@H](NC(=O)[C@@H](NC(=O)[C@@H](NC(=O)[C@H](C)NC(=O)/C=C/C(=O)NCC(=O)NCC(=O)N[C@@H](Cc1ccccc1)C(=O)O)c1ccccc1)C(C)C)C(N)=O` (HELM PEPTIDE1{[O=C(/C=C/C(=O)[*:2])NCC(=O)NCC(=O)N[C@@H](Cc1ccccc1)C(=O)O].A.[Phg].V.V.[am]}$$$$V2.0), the inhibition turned out to be 36% in test [1] and 56% in test [2].
With `CC(C)[C@H](NC(=O)[C@H](C)NC(=O)[C@H](Cc1ccccc1)NC(=O)[C@H](Cc1ccccc1)NC(=O)/C=C/C(=O)NCC(=O)NCC(=O)N[C@@H](Cc1ccccc1)C(=O)O)C(N)=O` (HELM PEPTIDE1{[O=C(/C=C/C(=O)[*:2])NCC(=O)NCC(=O)N[C@@H](Cc1ccccc1)C(=O)O].F.F.A.V.[am]}$$$$V2.0), the values for the inhibition in test [1] and in test [2] were 47% and 43%, respectively.
For the molecule `CC(C)C[C@H](NC(=O)[C@H](Cc1ccccc1)NC(=O)[C@H](Cc1ccccc1)NC(=O)/C=C/C(=O)NCC(=O)NCC(=O)N[C@@H](Cc1ccccc1)C(=O)O)C(=O)N[C@H](C(N)=O)C(C)C` (HELM PEPTIDE1{[O=C(/C=C/C(=O)[*:2])NCC(=O)NCC(=O)N[C@@H](Cc1ccccc1)C(=O)O].F.F.L.V.[am]}$$$$V2.0), the inhibition amounted to 52% in test [1] and 41% in test [2].
As for `CC(C)[C@H](NC(=O)[C@@H](NC(=O)[C@H](Cc1ccccc1)NC(=O)[C@H](Cc1ccccc1)NC(=O)/C=C/C(=O)NCC(=O)NCC(=O)N[C@@H](Cc1ccccc1)C(=O)O)C(C)C)C(N)=O` (HELM PEPTIDE1{[O=C(/C=C/C(=O)[*:2])NCC(=O)NCC(=O)N[C@@H](Cc1ccccc1)C(=O)O].F.F.V.V.[am]}$$$$V2.0), the inhibition in test [1] was 51%; in test [2], 60%.
In the case of `CC[C@H](C)[C@H](NC(=O)[C@H](Cc1ccccc1)NC(=O)/C=C/C(=O)NCC(=O)NCC(=O)N[C@@H](Cc1ccccc1)C(=O)O)C(=O)N[C@@H](C)C(=O)N[C@H](C(N)=O)C(C)C` (HELM PEPTIDE1{[O=C(/C=C/C(=O)[*:2])NCC(=O)NCC(=O)N[C@@H](Cc1ccccc1)C(=O)O].F.I.A.V.[am]}$$$$V2.0), the inhibition in test [1] was 30%; in test [2], 52%.
On the same counts, the results for `CC[C@H](C)[C@H](NC(=O)[C@H](Cc1ccccc1)NC(=O)/C=C/C(=O)NCC(=O)NCC(=O)N[C@@H](Cc1ccccc1)C(=O)O)C(=O)N[C@@H](CC(C)C)C(=O)N[C@H](C(N)=O)C(C)C` (HELM PEPTIDE1{[O=C(/C=C/C(=O)[*:2])NCC(=O)NCC(=O)N[C@@H](Cc1ccccc1)C(=O)O].F.I.L.V.[am]}$$$$V2.0) are 73% and 58%.
With `CC[C@H](C)[C@H](NC(=O)[C@H](Cc1ccccc1)NC(=O)/C=C/C(=O)NCC(=O)NCC(=O)N[C@@H](Cc1ccccc1)C(=O)O)C(=O)N[C@H](C(=O)N[C@H](C(N)=O)C(C)C)C(C)C` (HELM PEPTIDE1{[O=C(/C=C/C(=O)[*:2])NCC(=O)NCC(=O)N[C@@H](Cc1ccccc1)C(=O)O].F.I.V.V.[am]}$$$$V2.0), the values for the inhibition in test [1] and in test [2] were 50% and 58%, respectively.
With `CC(C)C[C@H](NC(=O)[C@H](Cc1ccccc1)NC(=O)/C=C/C(=O)NCC(=O)NCC(=O)N[C@@H](Cc1ccccc1)C(=O)O)C(=O)N[C@@H](C)C(=O)N[C@H](C(N)=O)C(C)C` (HELM PEPTIDE1{[O=C(/C=C/C(=O)[*:2])NCC(=O)NCC(=O)N[C@@H](Cc1ccccc1)C(=O)O].F.L.A.V.[am]}$$$$V2.0), the inhibition was determined as 71% in test [1] and 45% in test [2].
Regarding `CC(C)C[C@H](NC(=O)[C@H](Cc1ccccc1)NC(=O)/C=C/C(=O)NCC(=O)NCC(=O)N[C@@H](Cc1ccccc1)C(=O)O)C(=O)N[C@H](C(=O)N[C@H](C(N)=O)C(C)C)C(C)C` (HELM PEPTIDE1{[O=C(/C=C/C(=O)[*:2])NCC(=O)NCC(=O)N[C@@H](Cc1ccccc1)C(=O)O].F.L.V.V.[am]}$$$$V2.0), the inhibition in test [1] came to 58%; in test [2], 46%.
For `CC(C)[C@H](NC(=O)[C@H](C)NC(=O)[C@@H](NC(=O)[C@H](Cc1ccccc1)NC(=O)/C=C/C(=O)NCC(=O)NCC(=O)N[C@@H](Cc1ccccc1)C(=O)O)C1CCCCC1)C(N)=O` (HELM PEPTIDE1{[O=C(/C=C/C(=O)[*:2])NCC(=O)NCC(=O)N[C@@H](Cc1ccccc1)C(=O)O].F.[O=C([C@@H](N[*:1])C1CCCCC1)[*:2]].A.V.[am]}$$$$V2.0), the inhibition in test [1] was 48%; in test [2], 65%.
Take `CC(C)C[C@H](NC(=O)[C@@H](NC(=O)[C@H](Cc1ccccc1)NC(=O)/C=C/C(=O)NCC(=O)NCC(=O)N[C@@H](Cc1ccccc1)C(=O)O)C1CCCCC1)C(=O)N[C@H](C(N)=O)C(C)C` (HELM PEPTIDE1{[O=C(/C=C/C(=O)[*:2])NCC(=O)NCC(=O)N[C@@H](Cc1ccccc1)C(=O)O].F.[O=C([C@@H](N[*:1])C1CCCCC1)[*:2]].L.V.[am]}$$$$V2.0): the inhibition in test [1] came to 57%; in test [2] it was 40%.
As for `CC(C)[C@H](NC(=O)[C@@H](NC(=O)[C@@H](NC(=O)[C@H](Cc1ccccc1)NC(=O)/C=C/C(=O)NCC(=O)NCC(=O)N[C@@H](Cc1ccccc1)C(=O)O)C1CCCCC1)C(C)C)C(N)=O` (HELM PEPTIDE1{[O=C(/C=C/C(=O)[*:2])NCC(=O)NCC(=O)N[C@@H](Cc1ccccc1)C(=O)O].F.[O=C([C@@H](N[*:1])C1CCCCC1)[*:2]].V.V.[am]}$$$$V2.0), the inhibition in test [1] stood at 49%; in test [2] it was 48%.
As to `CC(C)[C@H](NC(=O)[C@H](C)NC(=O)[C@@H](NC(=O)[C@H](Cc1ccccc1)NC(=O)/C=C/C(=O)NCC(=O)NCC(=O)N[C@@H](Cc1ccccc1)C(=O)O)c1ccccc1)C(N)=O` (HELM PEPTIDE1{[O=C(/C=C/C(=O)[*:2])NCC(=O)NCC(=O)N[C@@H](Cc1ccccc1)C(=O)O].F.[Phg].A.V.[am]}$$$$V2.0), the inhibition in test [1] came out at 51%; in test [2] it was 62%.
On to `CC(C)C[C@H](NC(=O)[C@@H](NC(=O)[C@H](Cc1ccccc1)NC(=O)/C=C/C(=O)NCC(=O)NCC(=O)N[C@@H](Cc1ccccc1)C(=O)O)c1ccccc1)C(=O)N[C@H](C(N)=O)C(C)C` (HELM PEPTIDE1{[O=C(/C=C/C(=O)[*:2])NCC(=O)NCC(=O)N[C@@H](Cc1ccccc1)C(=O)O].F.[Phg].L.V.[am]}$$$$V2.0), for which the results for the inhibition in test [1] and in test [2] were 71% and 40%, respectively.
On to `CC(C)[C@H](NC(=O)[C@@H](NC(=O)[C@@H](NC(=O)[C@H](Cc1ccccc1)NC(=O)/C=C/C(=O)NCC(=O)NCC(=O)N[C@@H](Cc1ccccc1)C(=O)O)c1ccccc1)C(C)C)C(N)=O` (HELM PEPTIDE1{[O=C(/C=C/C(=O)[*:2])NCC(=O)NCC(=O)N[C@@H](Cc1ccccc1)C(=O)O].F.[Phg].V.V.[am]}$$$$V2.0), for which the inhibition in test [1] came out at 68%; in test [2], 35%.
In the case of `CC(C)[C@H](NC(=O)[C@H](C)NC(=O)[C@H](Cc1ccccc1)NC(=O)[C@H](CC(N)=O)NC(=O)/C=C/C(=O)NCC(=O)NCC(=O)N[C@@H](Cc1ccccc1)C(=O)O)C(N)=O` (HELM PEPTIDE1{[O=C(/C=C/C(=O)[*:2])NCC(=O)NCC(=O)N[C@@H](Cc1ccccc1)C(=O)O].N.F.A.V.[am]}$$$$V2.0), the values for the inhibition in test [1] and in test [2] were 66% and 61%, respectively.
In the case of `CC(C)[C@H](NC(=O)[C@@H](NC(=O)[C@H](Cc1ccccc1)NC(=O)[C@H](CC(N)=O)NC(=O)/C=C/C(=O)NCC(=O)NCC(=O)N[C@@H](Cc1ccccc1)C(=O)O)C(C)C)C(N)=O` (HELM PEPTIDE1{[O=C(/C=C/C(=O)[*:2])NCC(=O)NCC(=O)N[C@@H](Cc1ccccc1)C(=O)O].N.F.V.V.[am]}$$$$V2.0), the inhibition came to 28% in test [1] and 40% in test [2].
